Experimental data taken from ChEMBL document CHEMBL4024790 (J Med Chem, 2018).
The source made the active and inactive calls. The calls are words filed in the database; no cut-off is given here.

Columns and labels:
Liver = assay: Drug metabolism in dog liver microsomes assessed as 3-(7-methyl-5-(1-methyl-5-(5-(trifluoromethyl)pyridin-2-yl)-1H-pyrazol-4-yl)imidazo[1,5-f][1,2,4]triazin-4-ylamino)propanoic acid formation at 1 to 50 uM after 1 hr by LC-MS/MS analysis; format: ADME, Canis lupus familiaris, microsome
Outline: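 Rat, dog or human liver microsomes or hepatocytes (P450 0.35–0.5 µM final) incubated with compound at 1, 10 or 50 µM in 100 mM phosphate buffer with 1 mM NADP regenerating system, 37°C for 1 h; quenched with 4 volumes acetonitrile, centrifuged, supernatant evaporated, reconstituted in 5% aqueous acetonitrile and analysed by reversed-phase LC.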

Rattus norvegicus = assay: Reversal of ketamine-induced working memory deficit in Long Evans rat assessed as unbound brain concentration required to show effect at 0.1 mg/kg, sc by radial arm maze assay; format: functional, organism-based
Outline: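 Rats trained in a radial arm maze working-memory task, with deficit induced by ketamine. Compound dosed sc; errors compared with vehicle + ketamine. N = 20–23 per group, Hochberg test. Cbu at the tested doses estimated from satellite pharmacokinetic animals.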

Mus musculus [1] = species: Mus musculus; assay: Effect on cAMP level in CD-1 mouse brain hippocampus by immunoassay; format: functional
Outline: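 CD-1 mice dosed SC (solution in 20% SBE-β-CD with 2 molar equivalents 1N HCl, 1 mL/kg); euthanized by focused microwave irradiation of brain; cortex, striatum, hippocampus homogenized in 0.5 N HCl, centrifuged; cyclic nucleotides in supernatant by enzyme immunoassay. Unbound brain exposure from satellite animals; dose-response and time-course data combined with linear model; one-way ANOVA with Fisher's PLSD.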

Mus musculus [2] = assay: In vivo effect on phosphorylated CREB level in CD-1 mouse brain cortex by immunoassay; format: functional, organism-based
Mus musculus [3] = species: Mus musculus; assay: Increase in cGMP level in CD-1 mouse brain hippocampus assessed per nM of unbound brain concentration by immunoassay; format: functional
Outline: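 CD-1 mice given compound; brains fixed by focused microwave irradiation, and cortex, striatum and hippocampus dissected and homogenized in 0.5 N HCl, then centrifuged. cGMP in the supernatant measured by enzyme immunoassay. Unbound brain concentration taken from satellite animals. Dose-response and time-course data combined, and a linear Cbu–cGMP model fitted. The Cbu E50 is the projected Cbu giving a 50% rise in cGMP. Statistics by one-way ANOVA with Fisher's PLSD, p<0.05.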

Cytochrome P450 3A = Cytochrome P450 3A (Homo sapiens, UniProt P08684+P20815+Q9HB55+P24462); assay: Time-dependant inhibition of recombinant human CYP3A; format: ADME; settings: recombinant enzyme
[4] = Ratio of unbound brain concentration to unbound plasma concentration in po dosed beagle dog; format: ADME, organism-based, Canis lupus familiaris; settings: brain and plasma, read-out: K(p,uu,brain)
Outline: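 Compound given sc to mice, iv and/or sc to rats, po to dogs and sc to monkeys; sc doses as a solution in 20% SBE-BCD + 2 molar equiv 1N HCl. Plasma, whole brain and CSF taken at matched times from 2 min to 24 h and quantified by LC-MS/MS. Fraction unbound in plasma and brain homogenate (diluted 4-fold, dilution factor 5 applied) by 6 h equilibrium dialysis against phosphate buffer at 37°C.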

[5] = Volume of distribution at steady state in Wistar Han rat at 1 mg/kg, iv by LC-MS/MS analysis; format: ADME, organism-based; settings: in vivo, read-out: Vdss
Outline: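 Male Wistar-Han rats got a single IV dose as a solution in 20% (w/v) sulfobutyl ether β-cyclodextrin with hydrochloric acid, at 1 mL/kg. Blood was drawn into K2EDTA via carotid artery cannula at set times from 2 min to 24 h. Plasma was protein-precipitated with acetonitrile plus internal standard and quantified by LC-MS/MS with positive electrospray, standard curve 0.61 to 625 ng/mL.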

[6] = Cmax in beagle dog at 0.3 mg/kg, iv by LC-MS/MS analysis; format: ADME, organism-based, Canis lupus familiaris; parameters: dose 0.3 mg/kg, route intravenous; settings: in vivo
Outline: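 Male Wistar-Han rats given single 1 mg/kg IV; beagle dogs 0.3 mg/kg IV; solution in 20% (w/v) sulfobutyl ether β-cyclodextrin with hydrochloric acid, 1 mL/kg (rat) or 0.4 mL/kg (dog). Blood via carotid artery cannula between 2 min and 24 h into EDTA tubes; plasma analysed by LC-MS/MS with positive electrospray.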

Drug metabolism (Liver): Metabolite_Detected | TDI (Cytochrome P450 3A): Not Active | Kp uu [4]: 0.58 | Vd [5]: 3.94 L/kg | Cmax [6]: 293 ng/mL
Compound: Cc1nc(-c2cnn(C)c2-c2ccc(C(F)(F)F)cn2)c2c(N3CCC3)ncnn12 [PF-05180999]
Drug uptake(free) (Rattus norvegicus): 3.1 nM | Activity (Mus musculus [1]): inactive | Activity (Mus musculus [2]): inactive | Activity (Mus musculus [3]): 0.43%
